RBBP9 inh: blocks human serine hydrolase RBBP9; O75884; 220,000 compounds, 0.2% hits; AID 1515; recombinant RBBP9, FP-Rh probe fluorescence polarization; inhibition, % at 7.94 µM;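 active = inhibition above the campaign mean of all tested compounds plus 3 SD, cut at about 14% in these data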;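 also: plate controls were DMSO wells with RBBP9 for no effect and wells lacking RBBP9 protein for full effect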
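System: RBBP9 protein / Buffer or medium: Tris/NaCl buffer pH 8.0 with 0.1% Pluronic / Probe or stimulus: Serine-hydrolase probe FP-Rh, 375 nM pre-mixing / Dosing: 7.94 µM single dose, 0.794% DMSO / Times: enzyme-compound preincubation 30 min, then probe labeling 45 min, 25 °C / Technique: fluorescence polarization (mP), excitation 525 nm, emission 598 nm / Replication: singlicate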
PRMT1 inh: inhibitors of human PRMT1. AID 652257. recombinant PRMT1, activity-based probe fluorescence polarization. inhibition, % at 2.79 µM. 370,000 compounds, 1.3% hits. Q99873;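 active = inhibition above about 21% made by adding two undisclosed values, limit read from the data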
SIAE inh: inhibitors of human sialic acid acetylesterase SIAE. SIAE FP-Rh probe binding, fluorescence polarization. inhibition, % at 9.66 µM. 370,000 compounds, 0.69% hits. AID 1053197;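 active = inhibition above a cutoff: mean of compounds within the control limits plus 3 SD of those, cut at about 17% in these data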;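 also: 0% = plate median of compound wells and 100% = probe without SIAE protein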
PAD4 inh: inhibitors of human PAD4; Q9UM07; recombinant PAD4, RCA probe fluorescence polarization; inhibition, % at 6.36 µM; 330,000 compounds, 0.41% hits; AID 485272;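 active = percent inhibition above a cutoff equal to the mean of all tested compounds plus 3 SD, cut at about 15% in these data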;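 also: 0% = PAD4 with RCA probe and DMSO and 100% = probe without PAD4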
Target sequence (Q9UM07 whole entry, looked up): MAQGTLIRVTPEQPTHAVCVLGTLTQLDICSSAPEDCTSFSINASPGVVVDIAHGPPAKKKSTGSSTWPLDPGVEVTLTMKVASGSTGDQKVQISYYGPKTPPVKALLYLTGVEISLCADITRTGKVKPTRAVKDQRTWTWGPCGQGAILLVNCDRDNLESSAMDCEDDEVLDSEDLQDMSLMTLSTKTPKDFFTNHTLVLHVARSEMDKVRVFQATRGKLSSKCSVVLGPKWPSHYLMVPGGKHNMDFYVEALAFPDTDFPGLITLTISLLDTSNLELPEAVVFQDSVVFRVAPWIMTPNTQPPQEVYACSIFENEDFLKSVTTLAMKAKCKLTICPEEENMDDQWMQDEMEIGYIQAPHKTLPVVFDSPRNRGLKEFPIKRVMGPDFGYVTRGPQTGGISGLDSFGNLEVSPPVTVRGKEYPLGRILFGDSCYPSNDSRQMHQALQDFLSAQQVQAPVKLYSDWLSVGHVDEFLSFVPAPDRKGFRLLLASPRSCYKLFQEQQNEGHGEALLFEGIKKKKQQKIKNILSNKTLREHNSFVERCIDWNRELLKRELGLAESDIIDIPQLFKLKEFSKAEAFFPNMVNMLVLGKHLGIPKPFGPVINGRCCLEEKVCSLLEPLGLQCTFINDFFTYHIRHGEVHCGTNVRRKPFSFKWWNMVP
GSTO1 inh: blocks human GSTO1 in RBBP9 counter-screen. recombinant GSTO1, activity-based probe fluorescence polarization. 300,000 compounds, 1.1% hits. inhibition, % at 5.96 µM;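 active = inhibition above the campaign mean inhibition plus 3 SD, cut at about 35% in these data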;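 also: 0% = GSTO1-1 with DMSO and 100% = wells lacking GSTO1-1 enzyme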
PRMT1 confirm: PRMT1 (human) inhibition, FP confirmation | AID 687036 | shares compounds with PRMT1 inh | recombinant His-PRMT1, activity-based probe fluorescence polarization | 3,300 compounds, 42% hits | inhibition, % at 2.79 µM;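 active = mean inhibition across replicates above the hit cutoff derived for the earlier primary screen, cut at about 22% in these data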
Numbers without * were called inactive. A selection: hits, their analogues and other compounds. The true share with any hit is near 2.7%.

How did Cn1cc(P(=O)(N2CCOCC2)N2CCOCC2)cc1P(=S)(N1CCOCC1)N1CCOCC1 do in these assays?
RBBP9 inh: -9; PRMT1 inh: 30*; SIAE inh: 8; PAD4 inh: 0; GSTO1 inh: 6; PRMT1 confirm: 40*

What do the screens show for `CCOC(=O)[C@H]1[C@H]2COc3ccccc3[C@@H]2N2C(=O)CN(Cc3ccc(C)cc3)C(=O)[C@@]12C`?
PRMT1 inh: 50*; SIAE inh: -8; PAD4 inh: 2; PRMT1 confirm: 8

How did Cc1ccc(N2C(=O)CC(Sc3nc4ccccc4o3)C2=O)cc1Cl (stereo not drawn) do in these assays?
RBBP9 inh: -13; PRMT1 inh: 50*; SIAE inh: -8; PAD4 inh: -8; GSTO1 inh: -2; PRMT1 confirm: 37*

What do the screens show for `CCCN(Cc1ccccc1)C(=S)Nc1cccc(C)c1C`?
RBBP9 inh: 3; PRMT1 inh: -2; SIAE inh: -7; PAD4 inh: -7; GSTO1 inh: -9

What do the screens show for `CSc1ccc(CCNC(=O)CCc2nnc3ccc(NCCCN4CCCC4=O)nn23)cc1`?
PRMT1 inh: 1; SIAE inh: -7; PAD4 inh: 4; GSTO1 inh: 8

Results for O=C1CC(N2CCN(c3ccc(O)cc3)CC2)C(=O)N1c1ccc2c(c1)OCO2 (stereo not drawn) ?
RBBP9 inh: -3; PRMT1 inh: 39*; SIAE inh: 3; PAD4 inh: -3; GSTO1 inh: 15; PRMT1 confirm: -1

How did CC1=C(C(=O)Nc2cccc(C(=O)NCc3ccc(F)cc3)c2)SCCO1 do in these assays?
PRMT1 inh: 2; SIAE inh: 1; PAD4 inh: 2; GSTO1 inh: -1

What do the screens show for `O=C(NC1CC1)c1cc(-c2ccco2)nc2ccccc12`?
RBBP9 inh: 0

Results for COc1cnc(-c2ccccc2)c(-c2ccccc2)n1 ?
PRMT1 inh: 4; SIAE inh: -5; PAD4 inh: -2; GSTO1 inh: -4

How did CCOc1ccc2ccccc2c1/C=N/NC(=O)CNC(=O)Cc1ccccc1 do in these assays?
RBBP9 inh: -4; PRMT1 inh: 0; SIAE inh: -5; PAD4 inh: -6; GSTO1 inh: 0

Results for S=c1nc(-c2cc(Cl)ccc2Cl)[nH][nH]1 ?
RBBP9 inh: -5; PRMT1 inh: 56*; SIAE inh: 0; PAD4 inh: 0; GSTO1 inh: -5; PRMT1 confirm: 47*

How did CCOc1ccccc1NC(=O)Nc1ccc2c(c1)OCO2 do in these assays?
PRMT1 inh: -5; SIAE inh: 6; PAD4 inh: 8; GSTO1 inh: 2

Results for COc1cc(C2C(C#N)=C(N)Oc3cc(C)oc(=O)c32)cc2c1OCO2 (stereo not drawn) ?
RBBP9 inh: -4; PRMT1 inh: 5; SIAE inh: -2; PAD4 inh: 1; GSTO1 inh: 21

Results for Cc1ccc(/C=N/n2c(-c3cccc(Cl)c3)n[nH]c2=S)o1 ?
RBBP9 inh: -7; PRMT1 inh: 26*; SIAE inh: -1; PAD4 inh: -4; GSTO1 inh: -10; PRMT1 confirm: 13

How did CCOC(=O)C1=C(C)Nc2nc(=S)[nH]n2C1c1ccc(Cl)cc1 (stereo not drawn) do in these assays?
RBBP9 inh: -15; PRMT1 inh: 29*; SIAE inh: 4; PRMT1 confirm: 25*

How did CCOC(=O)c1c(C)nsc1NCc1ccccc1 do in these assays?
PRMT1 inh: 28*; SIAE inh: -7; PAD4 inh: 2; GSTO1 inh: 7; PRMT1 confirm: 2

What do the screens show for `O=C(CSc1nccn(-c2ccc3c(c2)OCCO3)c1=O)Nc1ccccc1`?
PRMT1 inh: 45*; SIAE inh: 9; PAD4 inh: -3; GSTO1 inh: 3; PRMT1 confirm: 24*

Results for FC(F)(F)c1ccccc1Cc1c(-c2ccco2)nc2ccc(Br)cn12 ?
PRMT1 inh: 36*; SIAE inh: -10; PRMT1 confirm: 17

How did CCC(=O)Nc1ccc(C(=O)Cn2ncc(Cl)c(Cl)c2=O)cc1 do in these assays?
RBBP9 inh: -2; PRMT1 inh: 1; SIAE inh: -4; PAD4 inh: -6; GSTO1 inh: -8

What do the screens show for `COc1ccc(OCc2cc(-c3ccc(Cl)cc3)no2)cc1`?
RBBP9 inh: 3; PRMT1 inh: -1; SIAE inh: 1; PAD4 inh: 5; GSTO1 inh: -6

Results for CCOc1cccc(C(=O)Nc2ccc(N(CC)CC)cc2)c1 ?
RBBP9 inh: -5; PRMT1 inh: 4; SIAE inh: 7; PAD4 inh: -4; GSTO1 inh: 6

Results for CC1CCN(C2CC(=O)N(c3ccccc3)C2=O)CC1 (stereo not drawn) ?
RBBP9 inh: -6; PRMT1 inh: 81*; SIAE inh: 5; PAD4 inh: 5; GSTO1 inh: -3; PRMT1 confirm: 4

Results for O=C1C=CC(=O)N1 ?
PRMT1 inh: 78*; SIAE inh: -11; PAD4 inh: -2; GSTO1 inh: 1; PRMT1 confirm: 87*

What do the screens show for `COc1cc(/C=C2\SC(=S)N(Nc3ccccc3)C2=O)cc(OC)c1OC`?
RBBP9 inh: -12; PRMT1 inh: 8; SIAE inh: 2; PAD4 inh: -6; GSTO1 inh: 35

Results for COc1cccc2[nH]c(C(=O)NN)c(N)c12 ?
RBBP9 inh: -4; PRMT1 inh: -2; SIAE inh: 4; PAD4 inh: -12; GSTO1 inh: 16

What do the screens show for `COc1ccc(C2=NS(=O)(=O)N(C)C(C(=O)NCc3ccc4c(c3)OCO4)=C2)cc1`?
PRMT1 inh: 1; SIAE inh: 4; PAD4 inh: 1; GSTO1 inh: 5

What do the screens show for `CNC(=O)C1C(=S)NC(N)=C(C#N)C1c1ccccc1` (stereo not drawn)?
RBBP9 inh: -2; PRMT1 inh: 61*; SIAE inh: 2; PAD4 inh: -5; GSTO1 inh: 11; PRMT1 confirm: 12

How did Cn1ccnc1C(O)c1cc(C(C)(C)C)c(O)c(C(C)(C)C)c1 (stereo not drawn) do in these assays?
RBBP9 inh: -1; PRMT1 inh: 37*; SIAE inh: -4; PAD4 inh: -5; GSTO1 inh: 11; PRMT1 confirm: 13

What do the screens show for `O=C(CCS(=O)(=O)c1ccccc1Cl)NC1CCCCCC1`?
PRMT1 inh: 2; SIAE inh: 5; PAD4 inh: -1

Results for CC1=C(C(=O)O)N2C(=O)C(NC(=O)c3nn(C)cc3Cl)C2SC1 (stereo not drawn) ?
RBBP9 inh: -3; PRMT1 inh: 6; SIAE inh: -6; PAD4 inh: -1; GSTO1 inh: -5

High-throughput results as filed in PubChem BioAssay.
